Experiments:
[1] = target: T1, Neuronal acetylcholine receptor; alpha3/beta4 (Homo sapiens, UniProt P30926+P32297); experiment: Displacement of [3H]-epibatidine from human alpha3beta4 transfected in HEK293 cell membranes preincubated for 5 mins followed by [3H]-epibatidine addition and measured after overnight incubation by liquid scintillation beta counter analysis; set-up: species or system Membrane
In short: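 Membranes (rat cerebral cortex for α4β2; HEK cells stably transfected with human α3β4) were pre-exposed to rising compound concentrations for 5 min. They were then incubated overnight at 4 °C with [3H]epibatidine (0.1 nM for α4β2, 0.25 nM for α3β4). Samples were filtered on PEI-soaked GFC filters and counted by β scintillation. Nonspecific binding was set with 100 nM epibatidine.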

[2] = target: Neuronal acetylcholine receptor subunit alpha-7 (Rattus norvegicus, UniProt Q05941); experiment: Displacement of [125I]alpha-bungarotoxin from alpha7nAChR in rat hippocampus membranes preincubated for 5 mins followed by [125I]alpha-bungarotoxin addition and measured after overnight incubation by liquid scintillation beta counter analysis; format: cell membranes, Membrane
[3] = target: Neuronal acetylcholine receptor; alpha4/beta2 (Rattus norvegicus, UniProt P09483+P12390); experiment: Displacement of [3H]-Epibatidine from alpha4beta2 nAChR in rat cerebral cortex membrane preincubated for 5 mins followed by [3H]-Epibatidine addition and measured after overnight incubation by liquid scintillation beta counter analysis; format: cell membranes
In short: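 Membranes (rat cerebral cortex for α4β2; HEK cells stably transfected with human α3β4) were pre-exposed to rising compound concentrations for 5 min. Samples were filtered on PEI-soaked GFC filters and counted by β scintillation. Nonspecific binding was set with 100 nM epibatidine.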

[4] = Displacement of [3H]-epibatidine from human alpha4beta2 nAChR S108A mutant transfected in human Hela cell membranes preincubated for 5 mins followed by [3H]-Epibatidine addition and measured after overnight incubation by liquid scintillation beta counter analysis
In short: (§1)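 HeLa cells were transiently transfected (JetPEI) with 7.5 μg each of α4 and β2 (wild-type or mutant) cDNA and harvested after 24 h. Membranes were pre-exposed to compounds for 5 min, then incubated overnight at 4 °C with 0.1 nM [3H]epibatidine, filtered and counted by β scintillation. Ki came from the Cheng–Prusoff equation, three independent experiments in duplicate.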

[5] = Selectivity index, ratio of Ki for displacement of [3H]-Epibatidine from wild type human alpha4beta2 nAChR transfected in Hela cell membrane to Ki for displacement of [3H]-Epibatidine from human alpha4beta2 nAChR S108A mutant transfected in Hela cell membrane; format: cell membranes; in short: as §1
[6] = target: T2, Neuronal acetylcholine receptor; alpha4/beta2 (Homo sapiens, UniProt P17787+P43681); experiment: Displacement of [3H]-epibatidine from wild type human alpha4beta2 nAChR transfected in human Hela cell membranes preincubated for 5 mins followed by [3H]-epibatidine addition and measured after overnight incubation by liquid scintillation beta counter analysis; in short: as §1
[7] = target: T1, Neuronal acetylcholine receptor; alpha3/beta4; experiment: Antagonist activity at human alpha3beta4 transfected in rat GH4-C1 cells assessed as inhibition of ACh-induced response at holding potential of -70 mV by whole cell patch clamp electrophysiology method; format: cell-based
GH4-C1 = experiment: Agonist activity at human alpha4beta2 S108A mutant transfected in rat GH4-C1 cells assessed as maximum response at holding potential of -70 mV by whole cell patch clamp electrophysiology method relative to ACh; format: cell-based
In short: (§2)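 GH4C1 cells were transiently transfected by magnetofection with 0.5 μg of each human subunit cDNA (wild-type or S108A α4β2; α3β4). Whole-cell currents were recorded in HEPES-buffered saline at pH 7.3, with CsCl/BAPTA pipettes and fast perfusion of agonist. Concentrations were applied sequentially, and peak currents were normalized to 100 μM ACh on the same cell. EC50, Imax and Hill coefficient came from a Hill-equation fit.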

[8] = target: T2, Neuronal acetylcholine receptor; alpha4/beta2; experiment: Partial agonist activity at wild type human alpha4beta2 transfected in rat GH4-C1 cells assessed as maximum response at holding potential of -70 mV by whole cell patch clamp electrophysiology method relative to ACh; format: cell-based; in short: as §2
[9] = target: T2, Neuronal acetylcholine receptor; alpha4/beta2; experiment: Partial agonist activity at human alpha4beta2 transfected in rat GH4-C1 cells assessed as maximum response at holding potential of -70 mV by whole cell patch clamp electrophysiology method relative to ACh; format: cell-based; in short: as §2
[10] = target: T1, Neuronal acetylcholine receptor; alpha3/beta4; experiment: Partial agonist activity at human alpha3beta4 transfected in rat GH4-C1 cells assessed as maximum response at holding potential of -70 mV by whole cell patch clamp electrophysiology method relative to ACh; format: cell-based; in short: as §2
[11] = target: T1, Neuronal acetylcholine receptor; alpha3/beta4; experiment: Partial agonist activity at human alpha3beta4 transfected in rat GH4-C1 cells at holding potential of -70 mV by whole cell patch clamp electrophysiology method; format: cell-based; in short: as §2
[12] = target: T2, Neuronal acetylcholine receptor; alpha4/beta2; experiment: Agonist activity at wild type human alpha4beta2 transfected in rat GH4-C1 cells at holding potential of -70 mV by whole cell patch clamp electrophysiology method; format: cell-based; in short: as §2
[13] = Agonist activity at human alpha4beta2 S108A mutant transfected in rat GH4-C1 cells at holding potential of -70 mV by whole cell patch clamp electrophysiology method; format: cell-based; in short: as §2
[14] = target: T2, Neuronal acetylcholine receptor; alpha4/beta2; experiment: Partial agonist activity at human alpha4beta2 transfected in rat GH4-C1 cells at holding potential of -70 mV by whole cell patch clamp electrophysiology method; format: cell-based; in short: as §2

Neuronal acetylcholine receptor subunit alpha-7, sequence (Q05941 whole entry): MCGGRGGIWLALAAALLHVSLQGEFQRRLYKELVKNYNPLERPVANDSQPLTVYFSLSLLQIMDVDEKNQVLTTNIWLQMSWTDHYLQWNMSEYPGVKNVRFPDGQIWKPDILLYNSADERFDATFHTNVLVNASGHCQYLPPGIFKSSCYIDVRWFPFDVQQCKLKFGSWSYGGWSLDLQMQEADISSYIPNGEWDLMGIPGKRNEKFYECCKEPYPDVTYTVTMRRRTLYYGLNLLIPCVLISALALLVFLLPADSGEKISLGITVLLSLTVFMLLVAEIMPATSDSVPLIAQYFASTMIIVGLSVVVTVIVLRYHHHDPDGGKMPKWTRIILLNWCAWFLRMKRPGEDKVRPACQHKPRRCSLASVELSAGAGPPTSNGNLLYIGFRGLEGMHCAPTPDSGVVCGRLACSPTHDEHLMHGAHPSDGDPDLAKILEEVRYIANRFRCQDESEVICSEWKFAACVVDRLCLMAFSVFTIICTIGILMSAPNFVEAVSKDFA
T1 sequence (P30926 whole entry): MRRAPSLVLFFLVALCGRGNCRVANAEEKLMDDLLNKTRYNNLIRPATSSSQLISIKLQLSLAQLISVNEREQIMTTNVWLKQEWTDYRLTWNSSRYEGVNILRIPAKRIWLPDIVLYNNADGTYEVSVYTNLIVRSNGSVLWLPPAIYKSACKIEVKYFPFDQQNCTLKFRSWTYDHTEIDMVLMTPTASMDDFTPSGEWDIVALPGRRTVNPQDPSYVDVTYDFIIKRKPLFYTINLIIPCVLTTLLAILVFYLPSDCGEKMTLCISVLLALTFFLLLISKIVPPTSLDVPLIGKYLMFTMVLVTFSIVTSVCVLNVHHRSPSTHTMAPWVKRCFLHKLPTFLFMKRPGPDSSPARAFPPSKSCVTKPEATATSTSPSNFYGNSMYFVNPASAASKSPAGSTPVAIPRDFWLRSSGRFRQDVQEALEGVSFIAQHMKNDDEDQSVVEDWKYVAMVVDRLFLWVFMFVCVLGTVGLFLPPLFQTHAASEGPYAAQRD
T1 sequence (P32297 whole entry): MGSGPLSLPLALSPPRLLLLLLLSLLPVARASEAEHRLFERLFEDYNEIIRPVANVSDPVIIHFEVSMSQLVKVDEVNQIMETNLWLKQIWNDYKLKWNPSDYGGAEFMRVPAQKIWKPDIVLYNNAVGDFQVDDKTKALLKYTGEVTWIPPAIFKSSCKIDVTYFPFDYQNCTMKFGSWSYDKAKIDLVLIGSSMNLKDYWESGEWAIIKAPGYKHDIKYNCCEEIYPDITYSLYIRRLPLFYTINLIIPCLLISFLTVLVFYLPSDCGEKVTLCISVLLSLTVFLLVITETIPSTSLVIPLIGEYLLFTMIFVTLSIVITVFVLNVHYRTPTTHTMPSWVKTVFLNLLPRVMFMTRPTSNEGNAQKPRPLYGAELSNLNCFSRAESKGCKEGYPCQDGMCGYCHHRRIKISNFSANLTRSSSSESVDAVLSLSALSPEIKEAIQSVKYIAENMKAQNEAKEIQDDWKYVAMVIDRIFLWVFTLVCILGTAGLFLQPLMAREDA
Neuronal acetylcholine receptor; alpha4/beta2 (Rattus norvegicus, UniProt P09483+P12390), sequence (P09483 whole entry): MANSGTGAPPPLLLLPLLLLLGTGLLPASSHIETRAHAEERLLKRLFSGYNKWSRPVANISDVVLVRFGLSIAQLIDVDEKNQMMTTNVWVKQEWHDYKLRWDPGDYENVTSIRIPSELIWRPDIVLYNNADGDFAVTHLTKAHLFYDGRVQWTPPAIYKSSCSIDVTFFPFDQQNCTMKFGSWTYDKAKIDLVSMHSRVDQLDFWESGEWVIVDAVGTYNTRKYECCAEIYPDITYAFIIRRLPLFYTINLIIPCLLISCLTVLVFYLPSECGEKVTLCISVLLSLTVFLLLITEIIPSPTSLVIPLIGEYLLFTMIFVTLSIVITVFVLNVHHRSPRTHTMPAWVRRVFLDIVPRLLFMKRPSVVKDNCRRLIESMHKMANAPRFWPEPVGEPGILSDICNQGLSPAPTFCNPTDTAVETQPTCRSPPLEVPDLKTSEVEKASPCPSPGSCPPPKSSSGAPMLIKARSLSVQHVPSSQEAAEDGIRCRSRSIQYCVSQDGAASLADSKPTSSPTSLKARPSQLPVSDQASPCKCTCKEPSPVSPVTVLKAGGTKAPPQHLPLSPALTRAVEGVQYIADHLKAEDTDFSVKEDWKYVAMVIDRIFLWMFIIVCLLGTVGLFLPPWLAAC
Neuronal acetylcholine receptor; alpha4/beta2 (Rattus norvegicus, UniProt P09483+P12390), sequence (P12390 whole entry): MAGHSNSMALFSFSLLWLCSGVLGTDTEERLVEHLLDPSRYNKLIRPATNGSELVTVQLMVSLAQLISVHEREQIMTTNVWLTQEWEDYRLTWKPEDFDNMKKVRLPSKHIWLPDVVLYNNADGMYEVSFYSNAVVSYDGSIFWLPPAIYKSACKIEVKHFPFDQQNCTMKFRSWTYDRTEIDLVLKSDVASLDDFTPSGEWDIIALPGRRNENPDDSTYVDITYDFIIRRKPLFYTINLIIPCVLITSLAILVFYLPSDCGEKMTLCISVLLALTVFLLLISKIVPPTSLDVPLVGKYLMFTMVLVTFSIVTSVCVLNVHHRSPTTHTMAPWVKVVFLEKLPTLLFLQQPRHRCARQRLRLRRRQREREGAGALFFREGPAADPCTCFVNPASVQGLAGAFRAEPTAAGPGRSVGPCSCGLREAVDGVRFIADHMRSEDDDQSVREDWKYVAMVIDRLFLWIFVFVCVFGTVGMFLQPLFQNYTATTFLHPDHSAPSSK
T2 sequence (P17787 whole entry): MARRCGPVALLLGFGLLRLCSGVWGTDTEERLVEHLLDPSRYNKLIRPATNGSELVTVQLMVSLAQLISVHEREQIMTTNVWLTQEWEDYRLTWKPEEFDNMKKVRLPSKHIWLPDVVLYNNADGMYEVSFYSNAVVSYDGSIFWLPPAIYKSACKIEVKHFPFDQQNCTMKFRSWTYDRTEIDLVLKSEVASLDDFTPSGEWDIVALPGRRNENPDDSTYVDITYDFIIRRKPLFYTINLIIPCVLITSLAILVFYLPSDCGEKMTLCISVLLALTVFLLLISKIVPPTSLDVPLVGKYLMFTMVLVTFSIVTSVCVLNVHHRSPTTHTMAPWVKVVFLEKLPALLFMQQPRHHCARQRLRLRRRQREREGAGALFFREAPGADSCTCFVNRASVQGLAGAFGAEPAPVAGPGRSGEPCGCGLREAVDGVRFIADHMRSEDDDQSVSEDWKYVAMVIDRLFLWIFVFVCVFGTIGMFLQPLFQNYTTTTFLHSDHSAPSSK
T2 sequence (P43681 whole entry): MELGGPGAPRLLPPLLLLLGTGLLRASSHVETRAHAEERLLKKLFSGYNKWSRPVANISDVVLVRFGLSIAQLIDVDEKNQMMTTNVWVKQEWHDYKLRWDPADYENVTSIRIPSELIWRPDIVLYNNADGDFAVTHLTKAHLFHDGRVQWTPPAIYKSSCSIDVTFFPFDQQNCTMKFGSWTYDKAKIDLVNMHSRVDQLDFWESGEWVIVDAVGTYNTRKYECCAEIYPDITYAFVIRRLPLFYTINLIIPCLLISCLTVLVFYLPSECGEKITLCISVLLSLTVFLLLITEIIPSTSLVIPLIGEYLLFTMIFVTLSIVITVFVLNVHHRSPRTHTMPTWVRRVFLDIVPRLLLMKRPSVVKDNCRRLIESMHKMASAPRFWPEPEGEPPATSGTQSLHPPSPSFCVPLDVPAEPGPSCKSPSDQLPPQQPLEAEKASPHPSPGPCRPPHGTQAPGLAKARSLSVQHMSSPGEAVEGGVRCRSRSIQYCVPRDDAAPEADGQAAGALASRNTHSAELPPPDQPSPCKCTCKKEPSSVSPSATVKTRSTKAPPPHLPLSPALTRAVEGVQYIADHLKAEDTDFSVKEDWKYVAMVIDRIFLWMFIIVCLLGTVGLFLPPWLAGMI

SMILES	Ki [1] [µM]	Ki [2] [µM]	Ki [3] [µM]	other results
CN1CCC[C@H]1[C@@H]1COc2ccc([N+](=O)[O-])cc2O1	4.5	10.4	14	
CN1CCC[C@H]1[C@H]1COc2ccc(N)cc2O1	0.18	19.1	0.14	
CN1CCC[C@H]1[C@H]1COc2cc([N+](=O)[O-])ccc2O1	4.8	13.5	> 100	
CN1CCC[C@H]1[C@H]1COc2cc(N)ccc2O1	8.6	> 10	74	
CC(=O)Nc1ccc2c(c1)O[C@H]([C@@H]1CCCN1C)CO2	1.9	> 10	6.5	
CN1CCC[C@H]1[C@@H]1COc2cc(O)ccc2O1	1.9	26.8	50	
CC(=O)Nc1ccc2c(c1)O[C@@H]([C@@H]1CCCN1C)CO2	8.7		46	
CN1CCC[C@H]1[C@@H]1COc2c(O)cccc2O1	3.9		0.55	
CN1CCC[C@H]1[C@@H]1COc2ccccc2O1				Ki [4]: 912 nM; Ratio Ki [5]: 1.29; Ki [6]: 1170 nM
CN1CCC[C@H]1[C@H]1COc2c(N)cccc2O1	13	44.5	0.131	IC50 [7]: 54.6 µM; Ki [4]: 156 nM; Imax (GH4-C1): 31%; Ratio Ki [5]: 2.4; Imax [8]: 31%; Imax [9]: 21.8%; Imax [10]: 38.2%; EC50 [11]: 8.7 µM; EC50 [12]: 2400 nM; EC50 [13]: 2400 nM; Ki [6]: 373 nM; EC50 [14]: 0.005 µM
CN1CCC[C@H]1[C@@H]1COc2c(N)cccc2O1	3.9	109	7.1	
CN1CCC[C@H]1[C@H]1COc2c(cccc2-c2ccccc2)O1	5.3	50	7.3	
CN1CCC[C@H]1[C@H]1COc2cc(-c3ccccc3)ccc2O1	5.8	2.1	92	
CN1CCC[C@H]1[C@@H]1COc2cc(-c3ccccc3)ccc2O1	5.4	8.1	59	
CN1CCC[C@H]1[C@@H]1COc2c(cccc2[N+](=O)[O-])O1	1.1		12.2	
CN1CCC[C@H]1[C@@H]1COc2ncccc2O1		89	0.41	Ki [4]: 265 nM; Imax (GH4-C1): 26%; Ratio Ki [5]: 0.43; Imax [8]: 26%; Imax [9]: 24.2%; EC50 [12]: 2600 nM; EC50 [13]: 2600 nM; Ki [6]: 114 nM
CN1CCC[C@H]1[C@H]1COc2cc(O)ccc2O1	6	10.5	71	
CN(C)c1ccc2c(c1)O[C@@H]([C@@H]1CCCN1C)CO2	25	> 10	49	
CN1CCC[C@H]1[C@H]1COc2c(cccc2[N+](=O)[O-])O1	6.7		0.335	
CN1CCC[C@H]1[C@@H]1COc2ccc(N)cc2O1	0.019	2.6	0.022	Ki [4]: 6 nM; Ratio Ki [5]: 7.7; Imax [9]: 36%; Imax [10]: 24%; EC50 [11]: 19 µM; Ki [6]: 46 nM; EC50 [14]: 14 µM
CN(C)c1ccc2c(c1)O[C@H]([C@@H]1CCCN1C)CO2	2.2		147	
CN1CCC[C@H]1[C@@H]1COc2cc(N)ccc2O1	3.5		86	
CN1CCC[C@H]1[C@H]1COc2ccc([N+](=O)[O-])cc2O1	2.1	42.2	33	
CN1CCC[C@H]1[C@@H]1COc2ccc(O)cc2O1				Ki [4]: 1.2 nM; Imax (GH4-C1): 29%; Ratio Ki [5]: 5.6; EC50 [12]: 3800 nM; EC50 [13]: 3800 nM; Ki [6]: 6.7 nM
CN1CCC[C@H]1[C@H]1COc2ccc(O)cc2O1	0.7			
CN1CCC[C@H]1[C@H]1COc2c(O)cccc2O1	> 100		1.7	
CN1CCC[C@H]1[C@@H]1COc2cc([N+](=O)[O-])ccc2O1	15	31.5	46	
CN1CCC[C@H]1[C@@H]1COc2c(cccc2-c2ccccc2)O1	2.7	45.5	0.64	

— ChEMBL document CHEMBL4673370, “Modifications at C(5) of 2-(2-Pyrrolidinyl)-Substituted 1,4-Benzodioxane Elicit Potent α4β2 Nicotinic Acetylcholine Receptor Partial Agonism with High Selectivity over the α3β4 Subtype” (J Med Chem, 2020)
